Columns and labels:
[1] = biological target: Delta-type opioid receptor (Rattus norvegicus) (UniProt P33533); test: Ratio of IC50 of opioid receptor delta to IC50 opioid receptor mu
[2] = biological target: Kappa-type opioid receptor (Rattus norvegicus) (UniProt P34975); test: Ratio of IC50 of opioid receptor kappa to IC50 opioid receptor mu
[3] = biological target: Delta-type opioid receptor (Rattus norvegicus, UniProt P33533); test: Binding ability towards opioid receptor delta expressed in homogenates of rat brain.; type: tissue-based
[4] = biological target: Mu-type opioid receptor (Rattus norvegicus, UniProt P33535); test: Binding ability towards opioid receptor mu expressed in homogenates of rat brain.; type: tissue-based
[5] = species on record: Mus musculus; test: Analgesic activity evaluated in mice by writhing test (confidence limit); type: functional
[6] = biological target: Delta-type opioid receptor (Rattus norvegicus) (UniProt P33533); test: Binding ability towards opioid receptor delta expressed in homogenates of rat brain at 100 nM concentration; type: tissue-based
Summary of the method: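 Rat brain homogenate, δ opioid binding site. Test compound at 100 nM. The value is the maximum percent displacement at that concentration.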

[7] = test system: Mus musculus; test: Number of mice of those tested in which 10 mg/kg compound inhibited writhing; type: functional
Summary of the method: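 Mouse writhing test with a single 10 mg/kg dose of compound. The value is the count of mice whose writhing was inhibited, out of the number tested.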

Chain of Kappa-type opioid receptor (Rattus norvegicus) (P34975 whole entry): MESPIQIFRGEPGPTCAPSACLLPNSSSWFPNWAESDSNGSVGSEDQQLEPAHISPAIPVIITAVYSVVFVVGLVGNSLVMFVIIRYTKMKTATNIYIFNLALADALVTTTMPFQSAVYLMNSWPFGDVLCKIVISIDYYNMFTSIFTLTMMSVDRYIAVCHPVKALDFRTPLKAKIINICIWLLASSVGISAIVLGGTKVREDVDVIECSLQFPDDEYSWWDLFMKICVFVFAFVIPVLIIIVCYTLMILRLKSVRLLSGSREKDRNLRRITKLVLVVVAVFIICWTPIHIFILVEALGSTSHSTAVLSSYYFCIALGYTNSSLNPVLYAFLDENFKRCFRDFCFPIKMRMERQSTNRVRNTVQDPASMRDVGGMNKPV
Chain of Delta-type opioid receptor (P33533 whole entry): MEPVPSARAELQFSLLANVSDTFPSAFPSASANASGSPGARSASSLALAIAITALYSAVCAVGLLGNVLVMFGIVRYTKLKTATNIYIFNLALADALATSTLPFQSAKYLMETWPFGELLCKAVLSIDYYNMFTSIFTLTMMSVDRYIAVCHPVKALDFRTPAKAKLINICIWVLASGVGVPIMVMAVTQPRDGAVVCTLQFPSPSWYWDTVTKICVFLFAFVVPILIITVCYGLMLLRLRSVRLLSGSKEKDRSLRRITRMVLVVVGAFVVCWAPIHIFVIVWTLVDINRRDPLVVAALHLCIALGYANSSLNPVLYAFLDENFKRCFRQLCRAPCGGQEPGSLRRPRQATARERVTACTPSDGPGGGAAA
Chain of Delta-type opioid receptor (Rattus norvegicus) (P33533 whole entry): as above
Chain of Mu-type opioid receptor (P33535 whole entry): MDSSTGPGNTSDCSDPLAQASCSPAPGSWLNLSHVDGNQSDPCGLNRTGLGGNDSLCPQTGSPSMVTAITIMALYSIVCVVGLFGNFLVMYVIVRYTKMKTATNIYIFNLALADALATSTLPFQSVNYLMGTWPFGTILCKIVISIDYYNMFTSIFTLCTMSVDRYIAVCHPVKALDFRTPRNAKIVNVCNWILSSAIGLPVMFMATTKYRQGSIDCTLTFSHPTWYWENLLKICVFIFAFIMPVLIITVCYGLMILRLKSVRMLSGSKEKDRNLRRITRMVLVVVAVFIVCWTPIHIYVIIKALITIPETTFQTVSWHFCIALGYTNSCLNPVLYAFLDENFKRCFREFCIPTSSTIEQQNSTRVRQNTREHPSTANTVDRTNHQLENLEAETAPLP

| SMILES | Ratio [1] | Ratio [2] | IC50 [3] [nM] | IC50 [4] [nM] | ED50 [5] [mg/kg] | Displacement [6] [%] | No. of mice [7] |
| --- | --- | --- | --- | --- | --- | --- | --- |
| Cc1cc(O)cc(C)c1C[C@H](N)C(=O)N[C@@H](COCCCc1ccccc1)COC(C)(C)C | 10.3 | 282 | 340 | 33 | 1.7 | – | – |
| Cc1cc(O)cc(C)c1C[C@H](N)C(=O)NC(C)/C=C/CCCc1ccccc1 (some centres not stated) | – | 1100 | – | 5.4 | 2.1 | 39.3 | – |
| Cc1cc(O)cc(C)c1C[C@H](N)C(=O)N[C@H](C)C(=O)NCCCc1ccccc1 | 30.6 | 2920 | 3.98 | 0.13 | 0.52 | – | – |
| Cc1cc(O)cc(C)c1C[C@H](N)C(=O)N[C@H](C)CNCCCc1ccccc1 | 354 | 2540 | 46 | 0.13 | – | – | 4 |
| Cc1cc(O)cc(C)c1C[C@H](N)C(=O)N1CCCCC1COCCCc1ccccc1 (some centres not stated) | 67.9 | 173 | 110 | 1.62 | 2.1 | – | – |
| Cc1cc(O)cc(C)c1C[C@H](N)C(=O)N1CCCCC1CNCCCc1ccccc1 (some centres not stated) | 269 | 222 | 12.1 | 0.045 | – | – | 3 |
| Cc1cc(O)cc(C)c1C[C@H](N)C(=O)N[C@H](CO)COCCCc1ccccc1 | 139 | 3530 | 233 | 1.67 | 2.1 | – | – |
| Cc1cc(O)cc(C)c1C[C@H](N)C(=O)N[C@H](C)COCCCc1ccccc1 | 42 | 2600 | 21 | – | – | – | 3 |
| Cc1cc(O)cc(C)c1C[C@H](N)C(=O)NC(C)/C(F)=C/CCCc1ccccc1 (some centres not stated) | – | 1160 | – | 6.9 | 2.1 | 47.3 | – |
